pIC50: −log10 of the molar value.
Experiments:
Chenopodium album = test: Herbicidal activity against Chenopodium album assessed as reduction in plant growth measured 21 days after compound post-emergence spray application; type: functional
In short: (§1)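 GR50 = rate giving 50% growth reduction, scored 21 days after postemergence spray. Application rates are expressed in kg/ha.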

[1] = target: T1, 4-hydroxyphenylpyruvate dioxygenase (Arabidopsis thaliana, UniProt P93836); test: Inhibition of Arabidopsis thaliana 4-hydroxyphenylpyruvate dioxygenase
T1 sequence (P93836 whole entry): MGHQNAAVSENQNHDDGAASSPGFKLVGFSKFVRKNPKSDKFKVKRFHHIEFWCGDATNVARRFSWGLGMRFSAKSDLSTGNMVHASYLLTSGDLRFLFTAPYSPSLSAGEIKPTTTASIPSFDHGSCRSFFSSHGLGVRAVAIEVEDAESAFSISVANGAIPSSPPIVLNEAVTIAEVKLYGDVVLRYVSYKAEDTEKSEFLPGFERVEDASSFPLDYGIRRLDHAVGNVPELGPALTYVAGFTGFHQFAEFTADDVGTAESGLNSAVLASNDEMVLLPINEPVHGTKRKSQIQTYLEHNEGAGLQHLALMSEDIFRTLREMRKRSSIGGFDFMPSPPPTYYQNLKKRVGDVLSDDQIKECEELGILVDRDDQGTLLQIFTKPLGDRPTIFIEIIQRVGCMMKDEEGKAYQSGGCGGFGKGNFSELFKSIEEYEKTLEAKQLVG
In short: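 Recombinant Arabidopsis thaliana HPPD enzyme, assayed by a previously published method.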

Abutilon theophrasti = test: Herbicidal activity against Abutilon theophrasti (velvetleaf) assessed as reduction in plant growth measured 21 days after compound post-emergence spray application; type: functional; in short: as §1
Echinochloa crus-galli = test: Herbicidal activity against Echinochloa crus-galli (barnyard grass) assessed as reduction in plant growth measured 21 days after compound post-emergence spray application; type: functional; in short: as §1
Setaria italica = test: Herbicidal activity against Setaria italica assessed as reduction in plant growth measured 21 days after compound post-emergence spray application; type: functional
Centaurea cyanus = test: Herbicidal activity against Centaurea cyanus assessed as reduction in plant growth measured 21 days after compound post-emergence spray application; type: functional

| SMILES | GR50 (Chenopodium album) | pIC50 [1] | GR50 (Abutilon theophrasti) | GR50 (Echinochloa crus-galli) | GR50 (Setaria italica) | GR50 (Centaurea cyanus) |
| --- | --- | --- | --- | --- | --- | --- |
| CCOc1c(S(=O)(=O)CC)ccc(C(=O)c2c(C)nc(-c3cccn3C)n2O)c1Cl | >3 kg/ha | < 4.70 | >3 kg/ha | >3 kg/ha |  |  |
| CCOc1c(S(=O)(=O)CC)ccc(C(=O)c2c(C)nc(C)n2O)c1Cl | 0.05 kg/ha | 7.32 | 0.1 kg/ha | 0.5 kg/ha |  |  |
| CCOc1c(S(=O)(=O)CC)ccc(C(=O)/C(=N\O)C(C)=O)c1Cl |  | 4.70 |  | >3 kg/ha | >3 kg/ha | >3 kg/ha |
| CCOc1c(S(=O)(=O)CC)ccc(C(=O)c2c(C)[n+]([O-])c(C)n2O)c1Cl | >3 kg/ha | 6.72 | >3 kg/ha | >3 kg/ha |  |  |
| Cc1[nH]n(C)c(=O)c1C(=O)c1ccc(S(C)(=O)=O)c(C2=NOCC2)c1Cl | <0.01 kg/ha | 6.72 | <0.01 kg/ha | <0.01 kg/ha |  |  |
| Cc1cc(C)c(C(=O)c2c(C)nc(C)n2O)c(C)c1 | >3 kg/ha | < 4.70 | >3 kg/ha | >3 kg/ha |  |  |
| CSc1ccc(C(=O)/C(=N\O)C(C)=O)c(C)c1Cl |  | < 4.70 |  | >3 kg/ha | >3 kg/ha | >3 kg/ha |
| CCOc1c(S(=O)(=O)CC)ccc(C(=O)c2c(C)nc(C(C)C)n2O)c1Cl | 1.5 kg/ha | 7.37 | >3 kg/ha | >3 kg/ha |  |  |
| CC(=O)/C(=N/O)C(=O)c1ccc(S(C)(=O)=O)c(C2=NOCC2)c1Cl |  | 4.89 |  | 2.5 kg/ha | >3 kg/ha | >3 kg/ha |
| CSc1ccc(C(=O)c2c(C)nc(C)n2O)c(C)c1Cl | >0.5 kg/ha | < 4.70 | >0.5 kg/ha | >0.5 kg/ha |  |  |
| CCOc1c(S(=O)(=O)CC)ccc(C(=O)c2c(C)ncn2O)c1Cl | 0.4 kg/ha | 4.70 | >0.5 kg/ha | >0.5 kg/ha |  |  |
| Cc1nc(C)n(O)c1C(=O)c1ccc(S(C)(=O)=O)c2ncccc12 | >1 kg/ha | < 4.70 | >1 kg/ha | >1 kg/ha |  |  |
| COc1c(S(C)(=O)=O)ccc(C(=O)c2c(C)nc(C)n2O)c1C | 0.06 kg/ha | 4.74 | 0.7 kg/ha | >1 kg/ha |  |  |
| CCOc1c(S(=O)(=O)CC)ccc(C(=O)c2c(C)nc(-c3ccccc3)n2O)c1Cl | >0.5 kg/ha | < 4.70 | >0.5 kg/ha | >0.5 kg/ha |  |  |
| COc1c(S(C)(=O)=O)ccc(C(=O)/C(=N\O)C(C)=O)c1C |  | < 4.70 |  | >3 kg/ha | >3 kg/ha | >3 kg/ha |
| CCOc1c(S(=O)(=O)CC)ccc(C(=O)c2c(C)nc(-c3cccs3)n2O)c1Cl | >3 kg/ha | < 4.70 | >3 kg/ha | >3 kg/ha |  |  |
| Cc1nc(C)n(O)c1C(=O)c1ccc(S(C)(=O)=O)cc1Cl | >0.5 kg/ha | < 4.70 | >0.5 kg/ha | >0.5 kg/ha |  |  |
| CCOc1c(S(=O)(=O)CC)ccc(C(=O)c2c(C)nc(-c3ccc(Cl)cc3Cl)n2O)c1Cl | >0.5 kg/ha | < 4.70 | >0.5 kg/ha | >0.5 kg/ha |  |  |
| CCOc1c(S(=O)(=O)CC)ccc(C(=O)c2c(C)nc(CC)n2O)c1Cl | 0.2 kg/ha | 7.15 | >0.5 kg/ha | >0.5 kg/ha |  |  |
| Cc1nc(C)n(O)c1C(=O)c1ccc(S(C)(=O)=O)c(C2=NOCC2)c1Cl | 0.3 kg/ha | 7.44 | >3 kg/ha | 2 kg/ha |  |  |

— ChEMBL document CHEMBL3046350, “Design, synthesis and herbicidal activity of new iron chelating motifs for HPPD-inhibitors” (Bioorg Med Chem, 2009)
